M1 ag: human M1 muscarinic receptor agonism | CHO-K1 hM1, Fluo-8 calcium fluorescence, agonist mode; 0% DMSO, 100% acetylcholine EC100 | activation, % at 3 µM | 0.33% of 360,000 active | AID 588814;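 active = activation above the run's mean compound activation plus 3 SD, cut at about 16% in these data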;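 note: peak over basal fluorescence ratio within a 140 s kinetic read after compound addition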
Target sequence (P11229 whole entry, looked up): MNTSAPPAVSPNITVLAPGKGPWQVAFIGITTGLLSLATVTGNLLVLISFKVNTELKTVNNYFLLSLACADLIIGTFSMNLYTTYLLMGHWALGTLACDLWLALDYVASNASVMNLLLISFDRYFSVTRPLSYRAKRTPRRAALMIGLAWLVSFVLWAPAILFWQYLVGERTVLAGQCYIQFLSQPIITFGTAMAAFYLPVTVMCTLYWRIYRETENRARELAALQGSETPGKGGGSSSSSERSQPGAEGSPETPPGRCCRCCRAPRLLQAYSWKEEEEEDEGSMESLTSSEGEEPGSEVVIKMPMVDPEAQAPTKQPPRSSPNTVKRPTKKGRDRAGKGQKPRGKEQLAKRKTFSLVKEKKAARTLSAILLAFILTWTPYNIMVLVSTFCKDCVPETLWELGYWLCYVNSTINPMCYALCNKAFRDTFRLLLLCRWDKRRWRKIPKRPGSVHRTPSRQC
TAAR1 antag: human TAAR1 antagonism. 1.5% of 360,000 active. CHO RD-HGA16 TAAR1, Fluo-8 calcium fluorescence, antagonist. inhibition, % at 3 µM;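 active = inhibition above a per-plate cutoff, the mean inhibition of test compounds on that plate plus 3 SD, cut at about 49% in these data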;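 note: 0% = DMSO plus EC80 beta-PEA response and 100% = DMSO alone without agonist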
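Test system: CHO RD-HGA16 cells bearing hTAAR1 | Reagent: β-PEA, EC80 | Compound dosing: 3 µM, single point | Schedule: Dye loading 75 min at 37 °C, then 30 min room temperature | Signal: Calcium fluorescence with Fluo-8 | Evaluation: Percent inhibition of PEA-evoked calcium signal, max/basal emission ratio | Control set: DMSO-only wells and EC80 β-PEA-stimulated wells | Repeats: Singlicate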
TAAR1 agonist: human TAAR1 agonism. Q96RJ0. CHO RD-HGA16 TAAR1, Fluo-8 calcium fluorescence; vehicle wells 0%, saturating PEA agonist 100%. activation, % at 3 µM. 0.99% of 360,000 active. AID 624467;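 active = activation above the mean activation of all test compounds in the run plus 3 SD, cut at about 38% in these data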
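System: CHO RD-HGA16 cells carrying human TAAR1 plus Gα16; Incubation: 17-24 h seeding, 75 min 37 °C dye, 30 min RT; Measured by: Fluo-8 fluorescence, 5 s baseline then 140 s kinetic read; Control set: DMSO and PEA EC100; Replication: single well for each compound.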
M1 PAM: positive allosteric modulators of human M1 muscarinic receptor | 0.088% of 360,000 active | CHO-K1 hM1, Fluo-8 calcium fluorescence, ACh EC20; 0% = ACh EC20, 100% = maximal ACh | P11229 | AID 588819 | activation, % at 3 µM; in the data active = activation above about 19%, passing the limit was not always enough
M1 antag: blocks human M1 muscarinic receptor; P11229; CHO-K1 hM1, Fluo-8 calcium fluorescence, ACh EC80 antagonist; inhibition, % at 3 µM; 1.3% of 360,000 active; AID 588852;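 active = percent inhibition above its own plate's cutoff, namely the mean of that plate's compound wells plus 3 SD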;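 note: peak over basal fluorescence ratio during 140 s after agonist addition; 0% = ACh EC80 plus DMSO and 100% = DMSO alone without agonist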
The depositor's hits bear a star; nt = not tested or not shown. This is a sample that favours compounds with a hit; in the whole collection about 3.4% have one here.

SMILES	M1 ag	TAAR1 antag	TAAR1 agonist	M1 PAM	M1 antag
CC(=NCCc1ccccc1)c1c(O)n(C)c(=O)n(C)c1=O	-1	-26	43*	8	-15
c1ccc(C2N3CCCN23)cc1 (stereo not given)	-4	-18	2	4	-9
OC(c1ccccc1)(c1ccc(Cl)cc1)C1CN2CCC1CC2 (stereo not given)	-5	-5	3	-24	100*
COC(=O)[C@@H]1N=C(c2ccc(OC)cc2)O[C@]12C(=O)N(Cc1ccc(OC)cc1)c1ccccc12	nt	-1	4	nt	nt
COC1=C(C)C(=O)C2=C(C1=O)C(CO)N1C(C#N)C3CC4C(C1C2N1CCOC41)N3C (stereo not given)	1	9	1	15	-24
O=CNc1ccc(OP(=O)(Oc2ccccc2)Oc2ccccc2)cc1	-2	9	-1	4	-3
O=C(Nc1ccc(C(=O)O)cc1)Oc1ccc(N(CCCl)CCCl)cc1	-4	-17	4	2	-4
CC1=C[C@@H]2c3cccc4[nH]cc(c34)C[C@H]2N(C)C1	-4	-6	18	-4	0
CC[N+](CC)(CC)CCCOC(=O)C(O)(c1ccccc1)C1CCCCC1 (stereo not given)	-6	2	11	-23	99*
COc1ccc(-n2c(O)c(/C=C/C=Nc3ccccc3)c(=O)[nH]c2=O)cc1	22*	33	63*	-11	17
COC(=O)C1=C(c2ccc(F)cc2OCc2ccccc2)C[C@@H]2CC[C@H]1N2C(=O)NCc1ccc(Br)cc1	-4	51*	12	-5	11
Cc1ccc(/C=C2/C(=O)NC(=O)N(CCc3ccc(F)cc3)C2=O)o1	4	28	39*	3	7
OC1CN2CCCC(O)C2C1O (stereo not given)	nt	-9	1	nt	nt
O=C(Nc1ccccc1)NC1CC2CCC(C1)N2 (stereo not given)	-5	10	6	-17	31*
COc1ccc(-n2c(O)c(/C(C)=N/N3CCCCCC3)c(=O)[nH]c2=O)cc1	-1	-23	0	34*	-12
CCCCCSc1cc(OC)c(CCNC)cc1OC	-8	-10	37	-20	36*
c1cc2c(cc1NC1=NCCO1)CCCC2	-8	-2	7	-13	6
C[C@H]1OC[C@@H](C[N+](C)(C)C)O1	121*	-26	3	-10	83*
O=C(O)C1CC2(Cl)C(Cl)=C(Cl)C1(Cl)C2(Cl)Cl (stereo not given)	-3	-8	0	5	-6
CN(CC=CCN(C)P(=S)(N1CC1)N1CC1)P(=S)(N1CC1)N1CC1	-5	-8	2	6	-2
Cc1cc(C)cc(N2C(=O)NC(=O)/C(=C\c3cccn3-c3ccccc3)C2=O)c1	0	47	43*	9	-1
CCOC(=O)C(O)(c1ccc(NC(=O)Oc2ccccc2)cc1)C(F)(F)F (stereo not given)	-7	6	4	1	3
CN1C2CCC1CC(OC(=O)c1cccc(O)c1)C2 (stereo not given)	-14	-7	3	-33	59*
Fc1ccc(C[n+]2c(-c3ccccc3)cc(-c3ccccc3)cc2-c2ccccc2)cc1	nt	9	10	nt	nt
O=C(COC(=O)Cc1ccccc1)NC(=O)NC1CCCCC1	0	-11	-2	9	-10
SMILES	M1 ag	TAAR1 antag	TAAR1 agonist	M1 PAM	M1 antag
CCOC(=O)/C(CCCN(CC)CC)=N\O	-5	-11	5	-19	78*
COC(=O)C1=C(c2ccc(F)cc2OCc2ccccc2)C[C@@H]2CC[C@H]1N2C	-8	8	9	-11	13
O=C(C1CCN(c2nc3ccc(Br)cc3s2)CC1)N1CCC2(CC1)OCCO2	-2	11	4	-23	59*
Cc1cccc2nc(-c3ccccc3)c(-c3ccc(CN4CCC(n5c(=O)[nH]c6cc(Cl)ccc65)CC4)cc3)nc12	nt	-18	0	nt	nt
CCCCCCn1c(O)c(C=Nc2c(C)n(C)n(-c3ccccc3)c2=O)c(=O)[nH]c1=O	-6	-24	2	-18	47*
O=[N+]([O-])c1cccc(NP(=O)(Oc2ccccc2)Oc2ccccc2)c1	-5	58*	3	-19	33
COc1ccc(/C=C/C=C2C(=O)NC(=S)NC2=O)cc1	-1	6	3	8	-11
COC(=O)C1=C(c2ccc(C(C)=O)cc2)C[C@@H]2CC[C@H]1N2C(=O)NCc1ccc(C(F)(F)F)cc1	24*	nt	nt	-4	13
C[C@H](Cc1ccc(OCC(=O)O)cc1)NC[C@H](O)c1cccc(Cl)c1	nt	-6	7	nt	nt
COc1ccc(S(=O)(=O)N2Cc3cnnn3-c3ccccc3C2C#N)cc1 (stereo not given)	-6	-12	3	3	-8
CC(C)[N+](C)(CCC(C(N)=O)(c1ccccc1)c1ccccc1)C(C)C	-8	-1	0	-26	99*
C[N+](C)(N)CCOC(=O)C(O)(c1ccccc1)C1CCCCC1 (stereo not given)	-8	-7	1	-26	100*
CC(C)NC1(c2ccccc2)CCCCC1	nt	-15	5	nt	nt
COC(=O)C1=C(c2ccc(OCc3ccccc3)c(F)c2)C[C@@H]2CC[C@H]1N2C	-8	-14	10	-24	29*
COC(=O)C1=C(c2c(C)noc2C)C[C@@H]2CC[C@H]1N2C(=O)NC1Cc2ccccc2C1	-4	9	7	-2	12
NCCc1ccc(S(N)(=O)=O)cc1	-1	-10	8	7	-3
C[N+](C)(C)CC#CCOC(=O)Nc1cccc(Cl)c1	91*	-6	1	-22	88*
CCOCCCn1c(N)c(C(=O)Nc2sc3c(c2C(=O)OC)CCCC3)c2nc3ccccc3nc21	-3	64*	21	-13	23
CCCCc1nc(N2CCNCC2)c(C#N)c2c1CSC(C)(C)C2	-4	17	40*	-20	54*
COP(=O)(OC)OC=C(Cl)Cl	nt	10	1	nt	nt
Oc1cc(Cl)ccc1Oc1ccc(Cl)cc1Cl	-7	50*	-2	-13	12
Cc1ccc(C(C)C)c(OCC#CCN2CCCC2)c1	-6	-20	13	-22	90*
O=C(NN=Cc1ccc(N(CCCl)CCCl)cc1)C(=O)c1c[nH]c2ccccc12	4	38	3	4	2

Assay outcomes: PubChem BioAssay, The Scripps Research Institute Molecular Screening Center
